Laboratory results published in ChEMBL document CHEMBL3352043, “Discovery of small-molecule inhibitors selectively targeting the DNA-binding domain of the human androgen receptor” (J Med Chem, 2014).
Residue numbers refer to the chain shown, from its start. Activity calls are given as the source filed them. The calls are words filed in the database; no cut-off is given here.

What was measured:
[1] = Stability of the compound in RPMI plus 5% charcoal stripped serum media after 1 hr by MS analysis; format: physicochemical
[2] = target: T1, Androgen receptor (Homo sapiens) (UniProt P10275); assay: Inhibition of androgen receptor V7 (unknown origin) expressed in human PC3 cells assessed as inhibition of transcription activity after 24 hrs by luciferase reporter gene assay; format: cell-based; details: PC-3
T1 sequence (whole entry): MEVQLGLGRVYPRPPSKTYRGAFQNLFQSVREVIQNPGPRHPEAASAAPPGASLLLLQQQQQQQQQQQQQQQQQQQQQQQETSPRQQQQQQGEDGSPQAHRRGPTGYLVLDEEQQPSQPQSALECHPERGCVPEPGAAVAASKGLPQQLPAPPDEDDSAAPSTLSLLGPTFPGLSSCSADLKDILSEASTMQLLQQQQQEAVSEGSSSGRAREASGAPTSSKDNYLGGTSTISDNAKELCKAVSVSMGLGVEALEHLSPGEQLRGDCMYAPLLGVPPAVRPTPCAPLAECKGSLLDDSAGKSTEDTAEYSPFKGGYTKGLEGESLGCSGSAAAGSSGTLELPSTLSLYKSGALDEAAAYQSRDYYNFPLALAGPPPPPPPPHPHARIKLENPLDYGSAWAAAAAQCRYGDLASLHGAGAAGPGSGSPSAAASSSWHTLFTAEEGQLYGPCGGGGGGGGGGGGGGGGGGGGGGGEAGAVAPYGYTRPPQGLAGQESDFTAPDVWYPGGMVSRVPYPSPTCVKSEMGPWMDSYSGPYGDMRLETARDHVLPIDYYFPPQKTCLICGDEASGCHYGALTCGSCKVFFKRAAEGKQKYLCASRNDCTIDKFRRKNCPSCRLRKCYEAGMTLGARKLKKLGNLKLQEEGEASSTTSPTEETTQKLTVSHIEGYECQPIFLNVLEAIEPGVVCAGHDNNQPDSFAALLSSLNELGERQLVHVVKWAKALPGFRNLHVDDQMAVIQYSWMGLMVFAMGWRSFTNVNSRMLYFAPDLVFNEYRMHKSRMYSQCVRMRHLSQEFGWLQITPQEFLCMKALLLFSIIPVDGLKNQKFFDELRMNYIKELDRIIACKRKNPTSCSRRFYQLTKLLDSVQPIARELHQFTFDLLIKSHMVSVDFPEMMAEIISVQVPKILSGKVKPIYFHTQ
Outline: (§1)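 PC3 cells were starved 5 days in RPMI 1640 with 5% charcoal-stripped serum and seeded at 5000 cells/well. After 24 h they were cotransfected with AR-V7 or hAR mutant plasmid plus 50 ng ARR3tk-luciferase. At 48 h post-transfection, compounds were added for 24 h with 0.1 nM R1881. Luminescence was read from passive-lysis-buffer lysates; mutant tests used 10 μM.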

[3] = system: T2, Androgen receptor (Homo sapiens), P10275 [Y594D]; assay: Inhibition of human androgen receptor Y594D mutant expressed in human PC3 cells assessed as inhibition of transcription activity after 24 hrs by luciferase reporter gene assay; format: cell-based; details: PC-3; outline: as §1
T2 sequence (whole entry): T1 sequence (whole entry) with Y594D

MR49F = assay: Growth inhibition of enzalutamide-resistant human MR49F cells after 3 days by MTS assay; format: functional, cell-based
Outline: (§2)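 LNCaP and MR49F cells were seeded at 3000 cells/well in RPMI 1640 with 5% charcoal-stripped serum. They were treated with 0.1 nM R1881 plus compound (0−25 μM) for 4 days; the figure legend gives 3 days. Readout was MTS tetrazolium absorbance. Growth was normalized as (sample − vehicle)/(0.1 nM R1881 − vehicle) × 100.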

[4] = Growth inhibition of AR-negative human PC3 cells after 3 days by MTS assay; format: cell-based; details: pc-3, 72 h
LNCaP = assay: Growth inhibition of AR-dependent human LNCAP cells after 3 days by MTS assay; format: functional, cell-based; outline: as §2

Stability [1]	inhibition [2]	inhibition [3]	SMILES	growth inhibition (GI) (MR49F)	Activity [4]	growth inhibition (GI) (LNCaP)
Stable	Dose-dependent effect	inactive	Brc1ncn(-c2csc(N3CCOCC3)n2)c1Br	Active	Non-toxic	Dose-dependent effect
	Dose-dependent effect	inactive	c1ccc(-c2csc(N3CCOCC3)n2)cc1			
